# Bioassay records: PubChem BioAssay, several laboratories
# Hep lipid drop: hepatic lipid droplet formation modulation; inhibition, % at 6.5 µM; AML12 mouse hepatocytes, oleate lipid droplets, BODIPY imaging; actives 0.4% (n = 240,000);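 active means lipid droplet intensity inhibited by at least 50%, with more than 500 cells counted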
#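 Material – mouse AML12 hepatocyte cell line, fixed after treatment · Compound dosing – one dose, 6.5 µM compound · Times – compound with oleate, overnight · Measured by – Image-based BODIPY and DAPI two-channel analysis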
# HSF-1 act: increases HSF-1 driven luciferase reporter signal; activation, % at 9 µM; NIH3T3-HGL HSF-1 luciferase reporter, MG132, 8 h; 100% = twice DMSO control signal; AID 504408; actives 1.7% (n = 300,000);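 active means mean replicate activation of at least 50% with a set share of replicates each reaching 50%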
# CHT inh: inhibitors of human choline transporter CHT; Q9GZV3; CHT-expressing cells, membrane potential dye, choline response; stronger effect = lower value; B-score at 10 µM; actives 0.86% (n = 310,000);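 active means B-score over 3 SD under the library average, and starting fluorescence ratio not unusually high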;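 further: choline stimulus applied at its EC90 after an EC20 pre-addition; B-score computed on integrated fluorescence ratio after choline addition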
# Target sequence (Q9GZV3 whole entry, looked up): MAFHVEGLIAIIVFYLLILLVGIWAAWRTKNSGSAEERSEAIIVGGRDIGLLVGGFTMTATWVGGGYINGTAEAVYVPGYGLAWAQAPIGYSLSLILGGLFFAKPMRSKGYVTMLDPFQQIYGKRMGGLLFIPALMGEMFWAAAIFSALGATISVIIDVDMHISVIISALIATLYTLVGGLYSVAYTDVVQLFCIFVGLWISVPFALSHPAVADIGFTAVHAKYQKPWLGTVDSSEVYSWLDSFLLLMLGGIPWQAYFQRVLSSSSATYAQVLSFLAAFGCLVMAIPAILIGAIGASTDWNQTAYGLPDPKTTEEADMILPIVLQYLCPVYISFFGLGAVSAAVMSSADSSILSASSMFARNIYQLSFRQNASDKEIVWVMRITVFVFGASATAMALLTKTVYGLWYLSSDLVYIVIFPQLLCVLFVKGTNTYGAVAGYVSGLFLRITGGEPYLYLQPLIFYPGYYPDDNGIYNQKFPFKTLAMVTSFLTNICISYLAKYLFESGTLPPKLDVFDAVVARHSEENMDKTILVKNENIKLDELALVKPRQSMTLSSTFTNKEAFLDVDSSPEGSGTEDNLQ
# HSF1 inh: HSF1 inhibition. NIH3T3-HGL HSE-luciferase, MG132-induced, luminescence 8 h; stronger effect = lower value. activity change, negative = inhibition, % at 7.5 µM (by protocol). actives 0.77% (n = 300,000);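 active means more than half of replicate wells show activity change below -50%, luminescence cut by over half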;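 further: luciferase reports HSF-1 transcriptional activity via heat shock element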
# CHT PAM: allosteric activators of human choline transporter CHT. actives 0.49% (n = 310,000). B-score at 10 µM. Q9GZV3. AID 488977. CHT-expressing cells, membrane potential dye, choline EC20; stronger effect = higher value; LV-AA mutant CHT in HEK293 cells;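 active means initial fluorescence not abnormally high and integrated response B-score, plate-corrected, over 3 SD above library mean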
# PHOSPHO1 block: blocks human PHOSPHO1 phosphatase activity. AID 1565. actives 1.1% (n = 290,000). recombinant PHOSPHO1, absorbance phosphatase assay. Q8TCT1. inhibition, % at 13.3 µM; in the data active means inhibition above about 60%
# CHT activ conf: human CHT activation, confirmatory screen | shares compounds with CHT PAM | CHT-expressing cells, membrane potential dye fluorescence (FDSS); % of choline EC20–EC90 response window; HEK293 expressing CHT LV-AA mutant; choline added at its EC20 | activation, % at 10 µM | actives 91% (n = 2,500) | AID 504833;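 active means primary screen active, with duplicate mean activation above negative control mean plus 3 SD, cut at about 11% in these data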
# HEK293 MP dye: CHT activator counter-screen hit in parental HEK293 cells; shares compounds with CHT PAM; membrane potential dye fluorescence (FDSS); measured after EC20 choline addition; ratio readout change at 10 µM, hits read low; actives 62% (n = 2,500); AID 623908;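 active means duplicate-averaged ratio beyond 3 SD from buffer wells, up or down, though filed actives are nearly all decreases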
# Hits are given with their value; - = inactive; ? = inconclusive; . = not tested or not shown. A selection: hits, their analogues and other compounds. The true share with any hit is near 4.9%.
SMILES,Hep lipid drop,HSF-1 act,CHT inh,HSF1 inh,CHT PAM,PHOSPHO1 block,CHT activ conf,HEK293 MP dye
O=C(N/C(=C\c1cccc([N+](=O)[O-])c1)C(=O)N1CCOCC1)c1cccc(Br)c1,-,-,-,-,-,-,.,.
Cc1cc(C)nc(N(C#N)CN2C(=O)c3ccccc3C2=O)n1,.,-,-,-,-,-,.,.
Cc1ccc(CN2CCSc3ccc(C(=O)NCc4cccnc4)cc32)cc1,-,-,-,-,6.9,-,29,-
COc1cccc2c3c(c(C)nc12)CC(C)O3 (configuration not stated),-,-,-,-,9.9,-,53,-70
O=C(c1ccccc1-c1ccccc1)N1CCN(c2ccccn2)CC1,-,-,-,-,-,-,38,-
COc1ccc(NC(=O)CCc2nnc3ccc(NCc4ccco4)nn23)cc1,-,-,-,-,-,-,.,.
COc1cc(C2C(C#N)=C(N)Oc3cc(N)ccc32)cc(OC)c1OC (configuration not stated),?,.,-,.,7.7,-,40,-
c1ccc2c(c1)N1CCCN=C1N2CCN1CCCCC1,-,-,-,-,9.51,-,30.8,-72.1
COc1ccc(-c2cn3ccccc3n2)cc1OC,.,-,-,-,-,-,21.1,-37.7
CC(NC(=O)CCC(=O)c1cccs1)c1ccccc1 (configuration not stated),.,-,-,-,-,.,.,.
Clc1cncc(Cl)c1N/N=C/c1ccncc1,-,-,-,-,-,-,51,-53
CC1CCN(c2ccccc2NC(=O)c2ccc(F)cc2)CC1,-,-,-,-,9.34,-,22.9,-
COc1ccccc1NC(=O)NCCN1CCNC1=O,-,-,-,-,-,-,.,.
Nc1nonc1C(=O)NCCNCc1cc(Br)ccc1OCc1ccccc1F,-,-,-,-,-,-,22,-
CCc1ccccc1NC1=NCC(=O)N1Cc1ccccc1,.,-,-,-,-,-,.,.
Cc1cc(C)c(C#N)c(SCc2ccccc2)n1,-,-,-,-,-,-,.,.
O=[N+]([O-])c1ccc(OC(F)F)c(/C=N/n2cnnc2)c1,-,-,-,-,-,-,21,-24
O=C(NCCN1CCCC1)C1CCN(S(=O)(=O)N2CCC3(CC2)OCCO3)CC1,-,-,-,-,-,-,.,.
C(=N/Nc1nc(-c2ccccc2)cc(-c2ccccc2)n1)/c1cccnc1,-,-,-,-,-,-,.,.
COc1cc2c(cc1OC)C(SC)=NC(C)(C)C2,-,-,-,-,-,-,53,-44
COc1ccc(C(=O)OCC2CC(c3ccccc3)=NO2)cc1OC (configuration not stated),-,-,-,-,-,-,.,.
C[C@@H]1CC=C[C@H]2[C@H]1C(=O)N(Cc1ccccc1)[C@H]2c1ccc2ccccc2c1,-,-,-,-,-,-,.,.
O=C(CNc1cc(S(=O)(=O)N2CCOCC2)ccc1NCC1CCCO1)Nc1cccc(F)c1 (configuration not stated),-,-,-,-,-,-,.,.
O=C(c1ccco1)N(CCC(c1ccccc1)c1ccco1)Cc1ccccc1 (configuration not stated),-,.,-,.,6.4,-,40,-
COc1ccc(OC)c(NC(=O)CSc2nn3c(=O)c(C)nnc3s2)c1,-,-,-,-,-,-,.,.
SMILES,Hep lipid drop,HSF-1 act,CHT inh,HSF1 inh,CHT PAM,PHOSPHO1 block,CHT activ conf,HEK293 MP dye
Cc1ccc(/C=N/N=C2/NC(=O)CS2)o1,-,-,-,-,-,-,.,.
CCCCN(CCCC)CC(O)COc1ccccc1Br (configuration not stated),-,-,-,-,6.7,-,26,-
CCCCNC(=NCc1cccc(C(F)(F)F)c1)Nc1ccccc1,.,-,-,-,12,-,18,-
Cc1cc(-c2ccccc2)n2ncnc2n1,-,-,-,-,-,-,.,.
Cc1ccc(NC(=O)C2=C(C(=O)O)CCCC2)cc1Br,-,-,-,-,-,-,.,.
Cn1cc([C@@H]2C[C@H]3CN(Cc4cccc(Cl)c4)C(=O)[C@]34CCCN24)c(-c2ccccc2)n1,-,-,-,-,-,-,19,-
Cc1ccc(S(=O)(=O)N2CCC(=O)N2)cc1,.,-,-,-,-,-,.,.
Cc1cc(C)nc(/N=C(\N)Nc2cccc([N+](=O)[O-])c2)n1,-,-,-,-,-,-,28,-46
COc1ccc(-n2cnnc2)cc1,.,-,-,-,-,-,.,.
CCc1ccc(CNC(=O)CCS(=O)(=O)Cc2ccccc2F)cc1,-,-,-,-,-,-,.,.
COc1ccc(C2CC(c3c(O)cc(C)oc3=O)=NCCS2)c(OC)c1 (configuration not stated),.,.,-,.,7.6,-,51,-
COc1cccc(N2CCc3c(C)nc4ccc(Cl)cc4c32)c1,-,-,-,-,-,-,42,-29
O=C(O)CCCn1cc(NC(=O)COc2ccccc2)cn1,-,-,-,-,-,-,.,.
CCC1CN(C(=O)NCc2cccc(OC)c2)c2ccccc2O1 (configuration not stated),-,-,-,-,-,-,.,.
Cc1cccn2c(=O)c(C=O)c(Cl)nc12,-,-,-,-,6.6,-,42,-31
CC(=O)NC1C(=O)N=C(SCC(=O)NC2CCCCC2)NC1=O (configuration not stated),.,-,-,-,-,-,.,.
Cc1ccc(NC(=O)N2CCN(C(=O)C3CCCO3)CC2)cc1 (configuration not stated),-,-,-,-,-,-,.,.
COC(=O)COc1ccc(S(=O)(=O)N2CCN(c3ccccc3)CC2)cc1,-,-,-,-,-,-,.,.
O=C(c1ccccc1)N(C1=NCCCCS1)c1ccccc1,-,-,-,-,-,-,.,.
CCOc1ncccc1C(=O)Nc1cccc(-c2nnc3n2CCCCC3)c1,-,-,-,-,-,-,.,.
Cc1ccc(N(C(=O)c2csnn2)C(C(=O)NCc2ccccc2)c2ccccn2)cc1 (configuration not stated),.,-,-,-,-,-,.,.
COc1cc(C(=O)OCCCN(C)C)cc(OC)c1OC,-,-,-,-,-,-,.,.
